From ChEMBL document CHEMBL1134489, “Enantioselective syntheses of dopaminergic (R)- and (S)-benzyltetrahydroisoquinolines” (J Med Chem, 2001)

What was measured:
D(1A) dopamine receptor = D(1A) dopamine receptor (Rattus norvegicus, UniProt P18901); assay: Inhibition of [3H]-SCH- 23390 binding to the rat striatal membranes; type: cell membranes, Membrane
Method in brief: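 Striatal membranes washed twice at 20000g, resuspended in Tris with 5 mM MgSO4, 0.5 mM EDTA, 0.02% ascorbic acid, sonicated. Membranes (100 µg protein) incubated 1 h at 25 °C with 0.25 nM [3H]SCH 23390 and test drug. Nonspecific binding defined with 30 µM SK&F 38393. Filtration, then scintillation counting. IC50 from curves of 4-11 concentrations, 4-6 determinations per concentration.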

[1] = biological target: Sodium-dependent dopamine transporter (Rattus norvegicus, UniProt P23977); assay: Inhibition of [3H]dopamine uptake in rat striatal synaptosomes; type: subcellular, Brain
Method in brief: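 Synaptosomes from male Wistar rat striatum (sucrose homogenate, 1000g then 15000g pellet) in oxygenated Krebs-Ringer pH 7.6. Preincubated 5 min with 10 µM pargyline, then 5 min with 2 nM final [3H]dopamine. Stopped by ice-cold dilution and filtration. Retained radioactivity counted by liquid scintillation. IC50 from curves with 4-11 concentrations, 4-6 determinations each.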

D(2) dopamine receptor = D(2) dopamine receptor (Rattus norvegicus, UniProt P61169); assay: Inhibition of [3H]-Raclopride binding to the rat striatal membranes; type: cell membranes, Membrane
Method in brief: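 Rat striatum homogenized in 50 mM Tris-HCl pH 7.4, washed four times by centrifugation at 20000g, resuspended in Tris with 120 mM NaCl, 5 mM KCl, 1 mM CaCl2, 1 mM MgCl2, 0.1% ascorbic acid. Membranes (200 µg protein) incubated 1 h at 25 °C with 0.5 nM [3H]raclopride plus drug. Nonspecific binding defined with 50 µM apomorphine. Filtration, scintillation counting. IC50 from 4-11 concentrations, 4-6 determinations each.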

D(1A) dopamine receptor, sequence (P18901 whole entry): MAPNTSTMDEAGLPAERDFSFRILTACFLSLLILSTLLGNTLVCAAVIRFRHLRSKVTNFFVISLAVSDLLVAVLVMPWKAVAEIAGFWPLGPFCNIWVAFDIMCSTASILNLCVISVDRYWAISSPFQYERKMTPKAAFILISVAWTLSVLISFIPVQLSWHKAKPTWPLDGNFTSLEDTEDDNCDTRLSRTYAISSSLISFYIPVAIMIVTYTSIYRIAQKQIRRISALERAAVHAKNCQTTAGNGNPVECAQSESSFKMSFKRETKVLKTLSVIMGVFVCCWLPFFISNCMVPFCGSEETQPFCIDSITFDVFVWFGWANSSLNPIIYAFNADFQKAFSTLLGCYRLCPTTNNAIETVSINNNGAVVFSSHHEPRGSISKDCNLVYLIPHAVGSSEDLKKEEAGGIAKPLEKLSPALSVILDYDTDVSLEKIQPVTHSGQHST
D(2) dopamine receptor, sequence (P61169 whole entry): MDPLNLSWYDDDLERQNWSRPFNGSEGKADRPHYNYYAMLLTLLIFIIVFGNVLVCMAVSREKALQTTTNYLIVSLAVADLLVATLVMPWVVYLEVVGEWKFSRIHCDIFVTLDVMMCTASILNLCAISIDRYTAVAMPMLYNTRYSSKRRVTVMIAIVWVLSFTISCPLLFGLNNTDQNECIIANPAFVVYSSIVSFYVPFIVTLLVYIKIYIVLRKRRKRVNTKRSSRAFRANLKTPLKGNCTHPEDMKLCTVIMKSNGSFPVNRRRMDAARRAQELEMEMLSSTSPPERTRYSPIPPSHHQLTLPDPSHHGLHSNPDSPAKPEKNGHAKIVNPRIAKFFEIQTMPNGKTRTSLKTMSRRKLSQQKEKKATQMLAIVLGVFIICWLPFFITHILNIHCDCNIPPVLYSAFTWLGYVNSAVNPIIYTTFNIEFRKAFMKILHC
Sodium-dependent dopamine transporter, sequence (P23977 whole entry): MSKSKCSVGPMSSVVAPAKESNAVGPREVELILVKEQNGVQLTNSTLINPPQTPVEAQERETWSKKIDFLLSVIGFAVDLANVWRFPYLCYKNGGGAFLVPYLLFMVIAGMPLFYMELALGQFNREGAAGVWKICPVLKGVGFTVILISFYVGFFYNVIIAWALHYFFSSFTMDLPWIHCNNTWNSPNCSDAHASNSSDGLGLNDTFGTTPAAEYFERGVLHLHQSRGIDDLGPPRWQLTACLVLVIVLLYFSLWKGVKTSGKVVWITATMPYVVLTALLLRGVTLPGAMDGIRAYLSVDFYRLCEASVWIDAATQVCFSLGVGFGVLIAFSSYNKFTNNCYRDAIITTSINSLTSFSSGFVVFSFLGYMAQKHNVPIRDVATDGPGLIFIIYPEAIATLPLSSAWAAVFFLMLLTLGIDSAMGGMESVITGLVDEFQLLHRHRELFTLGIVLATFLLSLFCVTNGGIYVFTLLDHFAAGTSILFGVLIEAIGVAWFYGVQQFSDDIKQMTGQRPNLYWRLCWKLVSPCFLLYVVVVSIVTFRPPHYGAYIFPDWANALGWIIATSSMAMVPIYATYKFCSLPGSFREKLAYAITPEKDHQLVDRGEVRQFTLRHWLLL

SMILES | IC50 (D(1A) dopamine receptor) [µM] | IC50 [1] [µM] | IC50 (D(2) dopamine receptor) [µM]
c1ccc(C[C@H]2NCCc3cc4c(cc32)OCO4)cc1 | > 100 | 6.8 | 53.1
c1ccc(C[C@@H]2NCCc3cc4c(cc32)OCO4)cc1 | 23.9 | 3.6 | 4

Second part, the molecule after the results:

IC50 (D(1A) dopamine receptor) [µM] | IC50 [1] [µM] | IC50 (D(2) dopamine receptor) [µM] | SMILES
> 100 | 91.5 | 61.2 | CCCN1CCc2cc(O)c(O)cc2[C@H]1Cc1ccccc1
> 100 | 43.6 | > 100 | CCCN1CCc2cc3c(cc2[C@H]1Cc1ccccc1)OCO3
51.9 | 20.3 | 21.9 | CCCN1CCc2cc3c(cc2[C@@H]1Cc1ccccc1)OCO3
16.6 | 64.8 | 14.7 | CCCN1CCc2cc(O)c(O)cc2[C@@H]1Cc1ccccc1
